Series [1] concerns Mus musculus. The series is described as follows: Inhibition of gamma-secretase in CD1 mouse assessed as total amyloid beta level in brain at 10 mg/kg, po at 8 hrs by ELISA relative to control. The class given is functional. Set-up: scale not given: the % may be the effect or the level left. In short, it runs like this:
(§1)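 Fasted male CD1 SPF mice were dosed orally at 10 or 30 mg/kg in 20% Captisol. Right hemisphere was homogenized in 0.4% DEA/50 mM NaCl and the high-speed supernatant neutralized. Aβtotal ELISA used N-terminal JRF/rAβ/2 capture, biotinylated 4G8 and streptavidin-peroxidase, then a fluorogenic substrate (ex 320/em 420 nm). Standards spanned 10000–0.3 pg/mL. Values are % change vs T = 0 h, n = 4.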
In general terms: ELISA stands for enzyme-linked immunosorbent assay.

Series [2] in a line: Thermodynamic solubility in buffer at pH 7.4. It is filed as physicochemical. The following applies: read-out: Therm_solubility. In short, it runs like this: (§2)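 Thermodynamic solubility was measured in pH 4.0 and pH 7.4 buffers, 0.01 N HCl, and fasted-state and fed-state simulated intestinal fluids (FaSSIF, FeSSIF). Results are in […].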
For series [3], the system named is Rattus norvegicus. The series is described as follows: Antialzheimer activity in Sprague-Dawley rat assessed as amyloid beta 37 level in brain at 10 mg/kg, po at 25 hrs by ELISA relative to control. The class given is functional. In short, it runs like this: (§3)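 Male Sprague-Dawley rats (180-220 g), fasted overnight, were given 10 mg/kg by gastric intubation as a 5 mg/mL suspension in 0.5% methocellulose. At 2, 4, 7 and 25 h, 50 μL CSF was taken from the cisterna magna under isoflurane, then brain was collected. Aβ37/38/40/42 were measured by MesoScale Discovery sandwich immunoassays. Results are mean % change versus T = 0 h, n = 5.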

Series [4] has as its system Rattus norvegicus. The series is described as follows: Antialzheimer activity in Sprague-Dawley rat assessed as amyloid beta 42 level in CSF at 10 mg/kg, po at 2 hrs by ELISA relative to control. It is filed as functional. A digest of the protocol:
as §3

For the next series, the target named is T1, Cytochrome P450 1A2 (Homo sapiens, UniProt P05177).
T1 sequence (P05177 whole entry): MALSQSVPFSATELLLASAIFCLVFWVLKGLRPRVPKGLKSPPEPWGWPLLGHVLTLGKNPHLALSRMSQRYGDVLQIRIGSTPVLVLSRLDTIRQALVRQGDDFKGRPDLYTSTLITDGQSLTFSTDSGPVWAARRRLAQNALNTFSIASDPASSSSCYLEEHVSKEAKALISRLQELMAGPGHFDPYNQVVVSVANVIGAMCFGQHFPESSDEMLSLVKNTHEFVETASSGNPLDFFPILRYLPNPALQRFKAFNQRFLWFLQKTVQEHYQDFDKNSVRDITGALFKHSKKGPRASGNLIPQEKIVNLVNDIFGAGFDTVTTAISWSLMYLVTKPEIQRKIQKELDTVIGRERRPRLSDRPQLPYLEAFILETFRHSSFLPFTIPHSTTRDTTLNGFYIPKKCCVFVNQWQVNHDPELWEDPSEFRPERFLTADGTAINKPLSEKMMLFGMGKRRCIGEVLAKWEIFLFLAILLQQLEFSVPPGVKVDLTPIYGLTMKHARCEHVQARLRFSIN
The series is described as follows: Inhibition of CYP1A2 in human liver microsomes using phenacetin as substrate. The class given is ADME, Microsome.

Series [5] is described as follows: Oral bioavailability in Sprague-Dawley rat at 10 mg/kg. The class given is ADME, organism-based. The following applies: in vivo.
Series [6] in a line: Genotoxicity against human TK6 cells by GreenScreen HC test. The class given is toxicity, cell-based.
A short description of series [7]: Fraction unbound in rat plasma. The class given is ADME, cell-free.
The nature of series [8]: Drug uptake in CD1 mouse brain at 10 mg/kg, po at 8 hrs by LC-MS/MS analysis. It is filed as ADME, organism-based. More on the design: dose 10 mg/kg, route oral. The following applies: read-out: Drug uptake. In short, it runs like this:
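Overnight-fasted male CD1 mice received one oral dose (10 or 30 mg/kg) in 20% Captisol. After sacrifice, the left brain hemisphere was stored at −18 °C. Compound level was quantified by a qualified LC-MS/MS method, alongside EDTA plasma spun at 1900g, 4 °C. n = 4 per time point.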

The nature of series [9]: Plasma concentration in CD1 mouse at 30 mg/kg, po at 4 hrs by LC-MS/MS analysis. The class given is ADME, organism-based. Set-up: dose 30 mg/kg, route oral. A digest of the protocol:
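Single oral dose to overnight-fasted male CD1 mice in 20% Captisol suspension. Plasma was taken at 4 h by decapitation into EDTA tubes and spun at 1900g for 10 min at 4 °C. Compound was measured by a qualified LC-MS/MS method. Values are geometric means of at least four runs.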

Series [10] in a line: Plasma concentration in Sprague-Dawley rat at 10 mg/kg, po at 7 hrs by LC-MS/MS analysis. It is filed as ADME, organism-based. More on the design: dose 10 mg/kg, route oral. A digest of the protocol:
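Overnight-fasted male Sprague-Dawley rats (180–220 g) were given 10 mg/kg by gastric intubation of a 5 mg/mL suspension in 0.5% methocellulose. Blood was collected after decapitation at 2, 4, 7 and 25 h under isoflurane anaesthesia. Plasma compound was measured as in the mouse assay, n = 5.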

A further series deals with Liver microsomes. The series is described as follows: Drug metabolism in human liver microsome assessed as reactive metabolite formation by cyanide-trapping assay. The class given is ADME. Background: Microsomes from liver hold many membrane-bound enzymes, among them those of drug oxidation.
Series [11] has as its system Rattus norvegicus. The series is described as follows: Antialzheimer activity in Sprague-Dawley rat assessed as amyloid beta 42 level in CSF at 10 mg/kg, po at 7 hrs by ELISA relative to control. The class given is functional. A digest of the protocol: as §3
Series [12] can be described thus: Thermodynamic solubility in fed state simulated intestinal fluid. The class given is physicochemical. The following applies: read-out: Therm_solubility. A digest of the protocol: as §2
Series [13] can be described thus: Drug metabolism in rat liver microsomes at 1 uM after 15 mins by ion-trap mass spectrophotometry. The following applies: read-out: Drug metabolism. It is filed as ADME, Microsome.
Series [14] is described as follows: Drug metabolism in mouse liver microsomes at 1 uM after 15 mins by ion-trap mass spectrophotometry. The class given is ADME, Microsome. The following applies: read-out: Drug metabolism.
A short description of series [15]: Thermodynamic solubility in buffer at pH 4. The following applies: read-out: Therm_solubility. The class given is physicochemical. In short, it runs like this: as §2
The test system of series [16] is Rattus norvegicus. The series is described as follows: Antialzheimer activity in Sprague-Dawley rat assessed as amyloid beta 37 level in brain at 10 mg/kg, po at 4 hrs by ELISA relative to control. It is filed as functional. In short, it runs like this:
as §3

Series [17] relates to Mus musculus. The series is described as follows: Inhibition of gamma-secretase in CD1 mouse assessed as total amyloid beta level in brain at 30 mg/kg, po at 8 hrs by ELISA relative to control. The class given is functional. More on the design: scale not given: the % may be the effect or the level left. A digest of the protocol:
as §1

The subject of series [18] is Mus musculus. The series is described as follows: Antialzheimer activity in CD1 mouse assessed as amyloid beta 42 level in brain at 10 mg/kg, po at 24 hrs by ELISA relative to control. It is filed as functional. A digest of the protocol:
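Male CD1 SPF mice, fasted overnight, got a single oral dose of 10 or 30 mg/kg. At each time point the right brain hemisphere was homogenized in 0.4% DEA/50 mM NaCl with protease inhibitors and spun at 221300g for 50 min. The supernatant was neutralized with Tris-HCl pH 6.8. Aβ38 or Aβ42 was read by sandwich ELISA with a fluorogenic peroxidase substrate (ex 320/em 420 nm). Results are mean % change versus T = 0 h, n = 4.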

The nature of series [19]: Plasma concentration in beagle dog at 20 mg/kg, po at 4 hrs. Set-up: dose 20 mg/kg, route oral. The class given is ADME, organism-based, Canis lupus familiaris.
Series [20] in a line: Plasma concentration in CD1 mouse at 10 mg/kg, po at 24 hrs by LC-MS/MS analysis. Set-up: dose 10 mg/kg, route oral. It is filed as ADME, organism-based. In short, it runs like this:
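Mice received a single 10 or 30 mg/kg oral dose. Plasma was sampled at several time points up to 48 h, with EDTA plasma obtained by centrifugation at 1900g, 10 min, 4 °C. Compound was quantified by LC-MS/MS, n = 4.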

A further series concerns Canis familiaris. The series is described as follows: Antialzheimer activity in beagle dog assessed as amyloid beta 38 level in cerebrospinal fluid at 20 mg/kg, po at 8 hrs by ELISA relative to control.

Here are results for one molecule from ChEMBL document CHEMBL2176900, “Design and synthesis of a novel series of bicyclic heterocycles as potent γ-secretase modulators” (J Med Chem, 2012).

SMILES strings stand for the structures. ≈ marks a conversion by molar mass, not a printed value. Bounds are passed on as bounds.

As usually defined, the IC50 is the point on the concentration scale where inhibition reaches its midpoint. One may read the bioavailability as the share of a dose that reaches the circulation, judged against a reference dose that is usually intravenous. What is called fraction unbound is the share of the substance not bound to proteins or other matrix. As to `COc1nc(Nc2cccc3c2nc(-c2ccc(F)cc2)n3C)ccc1-n1cnc(C)c1`, the Activity with Mus musculus [1] is listed as 86%; in the series on Rattus norvegicus [3] it was 128%; in the series with Rattus norvegicus [4], 65%; in [6] it was “Non-toxic”; with Rattus norvegicus [11] it was 57%; in the series with Rattus norvegicus [16], 506%. The Activity stood at 83% in the series on Mus musculus [17], 94% in the series on Mus musculus [18] and 184% with Canis familiaris. In addition, the solubility thermodynamic in series [2] was less than 1 µg/mL; in series [12], 20 µg/mL (≈ 46.7 µM); in series [15], less than 1 µg/mL. The same molecule registered a half-maximal inhibitory concentration (IC50) on Cytochrome P450 1A2 greater than 30 µM. The bioavailability in [5] is 95%. In series [7], this molecule yielded an unbound share (fraction unbound) of 0.0004. Moreover, the concentration at 8 h in series [8] was 1.9 µM. Besides, the concentration at 4 h in series [9] was 19.5 µM; in [19], 4.1 µM. The same molecule came in with a concentration at 7 h in series [10] of 4 µM. Also, in the series with Liver microsomes, the Drug metabolism result was “Not Active”. For the same molecule, the metabolised at 0.25 h, 1 µM was 16% in series [13] and 0% in series [14]. Besides, the concentration at 24 h in series [20] was found to be 0.004 µM.
